Assay results taken from PubChem BioAssay.
Activity calls are given as the source filed them.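 The calls were made as follows, unless noted: active = inhibition above 20% together with a positive visual image hit; inconclusive = visual image hit but inhibition not above 20%; inactive = no visual image hit.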

Columns and labels:
[1] = inhibitors of TNFa-induced NFkB p65 translocation, primary screen, imaging, HUVEC, MLSMR starter and 10KST1 sets (AID 438); conditions: HUVEC TNFa-induced p65 nuclear translocation; cell count: measured here: nuclei count (cytotoxicity indicator), at 2.08 µM; inhibition: at 2 µM, stronger effect = higher value, 0% TNFa-plus-vehicle, 100% no-TNFa wells;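 also: compound added about 3h40 before a 20 min TNFalpha stimulation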;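 as to inhibition: signal is the nuclear over cytoplasmic p65 intensity ratio per well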
[2] = inhibitors of E-selectin induction by TNFa, primary screen, imaging, HUVEC, immunofluorescence, MLSMR starter and 10KST1 sets (AID 487;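 active = visually confirmed hit in the image check and inhibition above 20%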;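 as to inhibition: signal is fraction of cell area covered by stained E-selectin grains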;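 as to nuclei count: 100% = median nuclei count of all wells on the same plate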); conditions: HUVEC TNFalpha-induced E-selectin immunofluorescence imaging, at 2 µM; inhibition: stronger effect = higher value; nuclei count: measured here: cell number, toxicity
[3] = DUSP6 inhibitors restoring Erk phosphorylation by chemical complementation, primary imaging in DUSP6-transfected HeLa (AID 609;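 active = compounds giving at least 50% inhibition in the cell-based MKP-3 phosphatase rescue imaging test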;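 as to inhibition: phospho-Erk level distribution per well compared with pooled transfected vehicle control wells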); conditions: HeLa MKP-3 transfected, phospho-Erk imaging KS statistic, at 10 µM, cells stimulated with TPA for 15 min
[4] = molecular target: Dual specificity protein phosphatase 6 (Homo sapiens) (UniProt Q16828); assay: as above; conditions: HeLa MKP-3 transfected, phospho-Erk imaging KS statistic; at 10 µM; stronger effect = higher value; cells stimulated with TPA for 15 min
[5] = molecular target: Voltage-gated potassium channel subunit beta-2 (Rattus norvegicus) (UniProt P62483); assay: KvBeta enzyme negative modulators, primary screen, biochemical, NADPH fluorescence (AID 622;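 active = fluorescence slope higher than the sample average by over 3 SD, cut at about -0.22 in these data, passing the limit was not always enough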;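 also: slope of raw intensity against log time taken from 70 to 1610 s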); conditions: recombinant KvBeta, 4-cyanobenzaldehyde reduction, at 10 µM, stronger effect = higher value
[6] = molecular target: Voltage-gated potassium channel subunit beta-2 (Rattus norvegicus) (UniProt P62483); assay: KvBeta positive modulators, primary screen, biochemical, NADPH fluorescence (AID 623;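 active = NADPH fluorescence slope more negative than the mean of all samples by about 3 SD, 99.7% confidence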;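 also: fluorescence intensity change per second fitted from 20 to 320 s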); conditions: Recombinant KvBeta, NADPH fluorescence decrease slope, 10 min; at 10 µM; stronger effect = lower value
[7] = molecular target: Muscarinic acetylcholine receptor M4 (Homo sapiens) (UniProt P08173); assay: compounds altering M4/GIRK thallium flux, either direction, primary screen, M4 allosteric agonist project, cell-based, HEK293 M4/GIRK, BTC-AM (AID 625;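 active = fluorescence slope after compound addition differing from the mean of all tested samples at 99.7% confidence, mostly higher but some lower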;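 also: thallium influx through GIRK channels coupled to M4 in HEK293 cells with BTC-AM dye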); conditions: at 10 µM, actives lie on both sides
Outline: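 System: HEK293 cells with M4 receptor and GIRK channels | Incubation: Cells overnight at 37 °C, BTC-AM loading 1 h, reads 2 min total | Technique: Kinetic BTC-AM fluorescence sampled at 1 Hz, 10 s pre-addition baseline | Measure: Post-addition slope, 15–24 s, of baseline-normalized fluorescence | Control set: Carbachol positive, DMSO negative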

[8] = inhibitors of larval lipid processing in zebrafish, primary screen, whole organism, PED6 fluorescence, gall bladder and intestine (AID 686;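 active = a full or partial loss of lipid-probe fluorescence in the fish gall bladder, intestine or both, judged by eye; inactive = no fluorescence loss, or compound toxic to the fish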;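 also: larvae 5 to 7 days old with five fish per well; signal comes from phospholipase A2 cleavage of quenched PED6 carried via bile; overnight exposure to compound and PED6 before scoring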); conditions: Zebrafish larvae PED6 lipid processing, fluorescence scoring; screened at 20 µM (by protocol)
Outline: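 Test system – live zebrafish larvae aged 5-7 days, whole organism · Buffer or medium – E3 fish medium · Reagent – quenched phospholipase substrate PED6, 100 nM final, ingested by larvae · Doses – 20 µM single dose · Incubation – overnight compound and PED6 incubation · Technique – visual fluorescence microscopy scoring of gall bladder, gut · Read-out basis – visual per-well fluorescence inhibition score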

[9] = inhibitors of Chlamydomonas gravitaxis, primary screen, whole organism, Chlamydomonas reinhardtii, WT vs cilia-less mutant, absorbance, 96-well (AID 463189;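 active = inhibition at or above 50% relative to wild type and mutant plate controls; inactive = inhibition below 50%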;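 also: 0% = wild type cc124 cells in DMSO and 100% = ciliumless bld1 mutant cells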); conditions: OD600 absorbance, 2 days, at 10 µM, stronger effect = higher value
[10] = measured here: cell density z-score
[11] = measured here: nuclear c-Myc green intensity z-score
[12] = measured here: nuclear pErk red intensity z-score, stronger effect = higher value

Dual specificity protein phosphatase 6 (Homo sapiens), sequence (Q16828 whole entry, looked up): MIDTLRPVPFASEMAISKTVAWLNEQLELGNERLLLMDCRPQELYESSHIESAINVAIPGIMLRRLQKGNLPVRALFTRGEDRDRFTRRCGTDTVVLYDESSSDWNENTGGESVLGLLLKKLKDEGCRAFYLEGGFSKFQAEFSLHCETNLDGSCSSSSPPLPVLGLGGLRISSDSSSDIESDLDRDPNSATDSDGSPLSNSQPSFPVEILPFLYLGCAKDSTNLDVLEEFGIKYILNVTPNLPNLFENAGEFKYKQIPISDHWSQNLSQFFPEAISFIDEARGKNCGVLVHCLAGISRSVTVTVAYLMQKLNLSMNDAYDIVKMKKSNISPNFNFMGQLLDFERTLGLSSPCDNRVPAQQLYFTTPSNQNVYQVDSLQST
Muscarinic acetylcholine receptor M4 (Homo sapiens), sequence (P08173 whole entry, looked up): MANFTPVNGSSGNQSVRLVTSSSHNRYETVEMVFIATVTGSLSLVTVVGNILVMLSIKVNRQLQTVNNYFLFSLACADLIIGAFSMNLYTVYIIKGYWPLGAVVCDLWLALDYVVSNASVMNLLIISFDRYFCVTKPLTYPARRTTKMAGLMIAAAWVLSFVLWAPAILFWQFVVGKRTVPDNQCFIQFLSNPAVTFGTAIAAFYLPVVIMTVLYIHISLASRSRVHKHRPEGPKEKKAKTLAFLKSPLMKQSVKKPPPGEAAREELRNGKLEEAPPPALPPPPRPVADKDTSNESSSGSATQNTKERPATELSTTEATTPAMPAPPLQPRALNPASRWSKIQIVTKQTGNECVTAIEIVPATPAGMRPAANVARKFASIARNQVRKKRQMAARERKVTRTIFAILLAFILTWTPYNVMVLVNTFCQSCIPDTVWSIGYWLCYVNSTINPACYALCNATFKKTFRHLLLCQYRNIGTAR
Voltage-gated potassium channel subunit beta-2 (Rattus norvegicus), sequence (P62483 whole entry, looked up): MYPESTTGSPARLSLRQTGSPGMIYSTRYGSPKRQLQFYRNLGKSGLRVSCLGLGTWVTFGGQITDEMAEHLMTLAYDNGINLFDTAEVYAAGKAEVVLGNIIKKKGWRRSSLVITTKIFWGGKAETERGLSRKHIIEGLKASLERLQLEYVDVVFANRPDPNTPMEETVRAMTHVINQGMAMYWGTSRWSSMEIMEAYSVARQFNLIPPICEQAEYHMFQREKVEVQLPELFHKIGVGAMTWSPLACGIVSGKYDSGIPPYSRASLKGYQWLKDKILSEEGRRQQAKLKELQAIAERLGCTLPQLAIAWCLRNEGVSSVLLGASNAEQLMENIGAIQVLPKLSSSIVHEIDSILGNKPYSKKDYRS

SMILES | cell count [1] | inhibition [1] | inhibition [2] | nuclei count [2] [%] | z-score [3, 10] | z-score [3, 11] | z-score [3, 12] | inhibition [4] | fluorescence slope [5] | NADPH fluorescence slope [6] | fluorescence slope [7] | outcome [8] | inhibition [9]
Cc1cc(=O)oc(C)c1C(=O)NCC(C)NC(=O)c1c(C)cc(=O)oc1C (configuration not stated) | 531 | 3.7% (inactive) | 32.8% (inactive) | 164 | 0.5 | -1.12 | -0.355 | 19.8% (inactive) | -0.384 (inactive) | -5.3e-05 (inactive) | 0.00562 (inactive) | inactive | 20.8% (inactive)
CCOC(=O)C1=Nc2ccccc2C1=[N+]=[N-] | 714 | -2.2% (inactive) | 6.6% (inactive) | 179 | -0.487 | 0.636 | 1.84 | -5.95% (inactive) | -0.477 (inactive) | -4.9e-05 (inactive) | 0.00733 (inactive) | inactive | 152% (active)
Cc1c2c([n+]3n1CCC3)CC(C)(C)CC2=O | 617 | 10.2% (inactive) | -23.3% (inactive) | 121 | -0.832 | 1.36 | 0.404 | -7.67% (inactive) | -0.443 (inactive) | -3.2e-05 (inactive) | 0.00512 (inactive) | inactive | -11.5% (inactive)
Cc1ccc(S(=O)(=O)N(CC(O)CN(C)C)c2ccccc2)cc1 (configuration not stated) | 534 | -13.1% (inactive) | -98.3% (inactive) | 180 | 0.563 | -0.408 | -0.341 | -6.59% (inactive) | -0.412 (inactive) | -7e-05 (inactive) | 0.00541 (inactive) | inactive | 2.93% (inactive)
CCCc1cc(NCCN2CCOCC2)n2c(nc3ccccc32)c1C#N | 472 | 0.5% (inactive) | -144% (inactive) | 105 | -1.9 | 2.65 | 0.164 | 1.98% (inactive) | -0.324 (inactive) | 7.2e-06 (inactive) | 0.00729 (inactive) | inactive | -18.9% (inactive)
N#Cc1c(N)n(CCOC(=O)c2ccc(Cl)cc2)c2nc3ccccc3nc12 | 617 | 22.7% (active) | -33.2% (inactive) | 95 | -0.315 | -0.666 | -0.586 | -2.47% (inactive) | -0.278 (inactive) | -7.1e-06 (inactive) | 0.00595 (inactive) | inactive | -2.92% (inactive)
COc1ccc(C2C(C#N)=C(N)Oc3cc(C)n(CCN4CCOCC4)c(=O)c32)cc1OC (configuration not stated) | 520 | -5.9% (inactive) | 0.9% (inactive) | 110 | -1.19 | 0.613 | -1.48 | -10.1% (inactive) | -0.468 (inactive) | -3.9e-05 (inactive) | 0.00521 (inactive) | inactive | 1.58% (inactive)
CN1CCN(Cc2c(O)c(Cl)cc3c(-c4ccccc4)cc(=O)oc23)CC1 | 601 | -8.3% (inactive) | -38.4% (inactive) | 108 | -0.109 | -0.251 | -0.155 | 2.46% (inactive) | -0.232 (inactive) | -2.2e-05 (inactive) | 0.00592 (inactive) | inactive | 10.5% (inactive)
CCOC(=O)CSc1nc(N2CCOCC2)c2c(c1C#N)CC(C)(C)N(C)C2 | 531 | -4.6% (inactive) | -19.7% (inactive) | 102 | -0.379 | 0.944 | -0.77 | 1.42% (inactive) | -0.505 (inactive) | 4.1e-05 (inactive) | 0.00477 (inactive) | inactive | 33.8% (inactive)
CC(C)OC(=O)c1c2nc3ccccc3nc2n2c1[nH]c(=O)c1ccccc12 | 519 | 4% (inactive) | -30.4% (inactive) | 96.9 | 1.31 | -1.51 | -0.702 | 16.5% (inactive) | -0.445 (inactive) | 2e-05 (inactive) | 0.069 (active) | inactive | 6.9% (inactive)
O=C(NCCC1=CCCCC1)c1ccc(=O)oc1 | 670 | -1.4% (inactive) | 33.5% (inactive) | 163 | -0.394 | -0.165 | 0.265 | -2.29% (inactive) | -0.448 (inactive) | -0.000197 (inactive) | 0.00522 (inactive) | inactive | 20.7% (inactive)
CCN(CC)CCCN1C(=O)C(=O)/C(=C(/O)c2ccc(OC)cc2)C1c1ccco1 (configuration not stated) | 651 | -11.9% (inactive) | 43.5% (inactive) | 185 | 0.516 | 0.587 | 0.462 | -0.233% (inactive) | -0.471 (inactive) | -0.000107 (inactive) | 0.0055 (inactive) | inactive | -7.38% (inactive)
COc1nnnc2c1sc1nc(N3CCOCC3)c3c(c12)CC(C)(C)OC3 | 590 | -3.9% (inactive) | -92.2% (inactive) | 154 | 0.493 | 0.116 | -0.785 | -13.3% (inactive) | -0.482 (inactive) | -0.000107 (inactive) | 0.00514 (inactive) | inactive | -3.82% (inactive)
CC(NC(=O)c1ccc(=O)oc1)c1ccccc1 (configuration not stated) | 544 | 4.1% (inactive) | 56.8% (inactive) | 167 | -0.00091 | 1.16 | 1.91 | 13.9% (inactive) | -0.409 (inactive) | -5.3e-05 (inactive) | 0.00521 (inactive) | inactive | 6.14% (inactive)
